Screening data: PubChem, several laboratories
Hits are enriched below; roughly 2% of the tested compounds scored in any of these assays.
PP5 inh – inhibitors of human protein phosphatase 5 (PP5) | inhibition, % at 6.7 µM | P53041 | 320,000 compounds, 0.18% hits | purified PP5c, OMFP substrate fluorescence | AID 1987;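 active means inhibition above the campaign's mean inhibition across all tested compounds plus 3 SD, cut at about 9.5% in these data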;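 further: 0% = DMSO only and 100% = 100 µM cantharidin control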
GSTO1 counter – counter-screen for RBBP9 inhibitors: inhibitors of human GSTO1 | AID 1974 | 300,000 compounds, 1.1% hits | P78417 | inhibition, % at 5.96 µM | recombinant GSTO1, activity-based probe fluorescence polarization;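 active means inhibition above the campaign mean inhibition plus 3 SD, cut at about 35% in these data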;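 further: 0% = GSTO1-1 with DMSO and 100% = wells lacking GSTO1-1 enzyme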
Target sequence (P78417 whole entry, looked up): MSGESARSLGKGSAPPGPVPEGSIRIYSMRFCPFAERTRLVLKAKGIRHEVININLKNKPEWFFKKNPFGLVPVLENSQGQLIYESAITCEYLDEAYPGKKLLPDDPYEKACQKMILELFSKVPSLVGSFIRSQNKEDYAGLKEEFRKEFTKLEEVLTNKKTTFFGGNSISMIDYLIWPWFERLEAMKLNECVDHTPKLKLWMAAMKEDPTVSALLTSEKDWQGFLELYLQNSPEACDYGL
PAD4 inh – blocks human protein arginine deiminase 4. recombinant PAD4, RCA probe fluorescence polarization. Q9UM07. inhibition, % at 6.36 µM. 330,000 compounds, 0.41% hits;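 active means percent inhibition above a cutoff equal to the mean of all tested compounds plus 3 SD, cut at about 15% in these data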;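 further: 0% = PAD4 with RCA probe and DMSO and 100% = probe without PAD4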
CTSL1 counter – blocks F. hepatica cathepsin L1 in PFM18AAP counter-screen. recombinant F. hepatica cathepsin L1, Z-Leu-Arg-MCA fluorescence. inhibition, % at 5.96 µM. 300,000 compounds, 0.49% hits;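 active means inhibition above the mean of all tested compounds plus 3 SD, set per screening campaign, cut at about 17% in these data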;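 further: 0% = plate median of test compound wells and 100% = 1 µM Z-Phe-Ala-diazomethylketone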
Apaf-1 inh – blocks human Apaf-1 apoptosome activity. O14727. reconstituted apoptosome caspase-3 activity, DEVD-Rh110 fluorescence. inhibition, % at 20 µM. 330,000 compounds, 0.71% hits. AID 489030; active means inhibition of at least 40% at 20 µM;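 further: plate controls were DMSO wells for no effect and DEVD-CHO caspase inhibitor wells for full effect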
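System – cell-free apoptosome with Apaf-1, procaspase-3 and caspase-9 · Buffer or medium – pH 7.5 Hepes buffer with CHAPS, BSA, DTT · Also added – cytochrome c with DEVD-Rh110 · Times – 30 min compound preincubation, 50 min activation, room temperature · Technique – Rh110 fluorescence intensity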
UCH37 DUB inh – inhibitors of human deubiquitinating enzyme UCH37. Q9Y5K5. purified proteasome/UCH37, Ub-AMC cleavage fluorescence. inhibition, % (no concentration beside the values). 330,000 compounds, 0.33% hits. AID 588478;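 active means mean inhibition over replicate wells above about 20%, limit read from the data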;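 further: 0% = compound-free wells with enzyme and 100% = wells lacking proteasome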
Target sequence (Q9Y5K5 whole entry, looked up): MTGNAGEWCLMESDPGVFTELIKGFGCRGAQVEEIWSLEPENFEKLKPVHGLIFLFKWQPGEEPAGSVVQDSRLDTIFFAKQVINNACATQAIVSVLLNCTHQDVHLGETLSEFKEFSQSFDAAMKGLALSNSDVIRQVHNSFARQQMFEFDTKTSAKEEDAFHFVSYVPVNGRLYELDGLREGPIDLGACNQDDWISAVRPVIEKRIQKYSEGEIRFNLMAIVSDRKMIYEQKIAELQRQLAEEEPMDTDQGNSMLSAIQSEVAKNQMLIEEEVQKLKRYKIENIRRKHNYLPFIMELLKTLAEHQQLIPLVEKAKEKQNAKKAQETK
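Signal – fluorescence, ex 355 nm, em 460 nm · System – Proteasome-bound UCH37 · Input – 0.15 nM proteasome as dispensed · Timing – 30 min preincubation with enzyme, 25 min cleavage at room temperature · Read-out basis – percent inhibition of cleavage signal versus uninhibited and no-proteasome wells · Medium – Tris-HCl pH 7.4 with ATP-MgCl2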
GSTO1 inh conf – GSTO1 (human) inhibition, confirmation; shares compounds with GSTO1 counter; recombinant GSTO1, probe fluorescence polarization; inhibition, % at 5.96 µM; 2,400 compounds, 54% hits; AID 2176;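 active means inhibition above the primary screen's cutoff, its mean inhibition plus 3 SD, cut at about 35% in these data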;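 further: loss of polarization as inhibitors block binding of rhodamine sulfonate ester activity probe; 0% = GSTO1 with DMSO and 100% = wells lacking GSTO1 enzyme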
GSTO1 recomb ABPP – GSTO1 (human) inhibition by gel ABPP | shares compounds with GSTO1 counter | recombinant GSTO1, gel ABPP SE-Rh probe fluorescence | inhibition, % at 1 µM | 130 compounds, 30% hits;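 active means inhibition of the enzyme GSTO1 above about 75%, limit read from the data; inactive means inhibition below that limit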
* hit, by the source's call; i = inactive; . = not tested or not shown; ! = a repeat was not active.

SMILES	PP5 inh	GSTO1 counter	PAD4 inh	CTSL1 counter	Apaf-1 inh	UCH37 DUB inh	GSTO1 inh conf	others
CC1=C(C)/C(=N/OC(=O)c2cccc([N+](=O)[O-])c2)C=CC1=O	2	47*	-2	17*	6	.	0
CC(=O)C(C(C)=O)c1c(Cl)c(O)c(O)c2c(C(=O)c3ccccc3)coc12	4	58*	-1	-4	34	-1	7
CCOC(=O)c1c(CC(C)C)csc1NC(=O)CCl	4	76*	13	2	16	6	92*
O=C(NN=Cc1ccco1)C1CC1	.	.	.	.	.	0	.
O=C(CCl)Nc1cc(-c2ccccc2)nn1-c1ccccc1	4	65*	-5	68*	18	8	89*
O=[N+]([O-])c1cccc(N(CC2CO2)S(=O)(=O)c2ccccc2)c1 (configuration not stated)	2	101*	-2	3	2	.	98*	GSTO1 recomb ABPP=50
COc1cc(OC)cc(C(=O)Oc2ccc(C=NNc3nc4ccccc4s3)cc2OC)c1	.	.	.	.	.	-17	.
O=C1C(=O)c2ccccc2C([O-])=C1[n+]1ccccc1	0	24	-10	-5	32	19	.
O=C(NCCO)C(=O)NCC1CCCN1S(=O)(=O)c1cccs1 (configuration not stated)	-2	-3	1	-2	2	1	.
S=c1[nH]nc(C2CCCCC2)n1N=Cc1ccc(Br)s1	.	.	.	.	.	0	.
O=C(CSc1nnc(-c2ccco2)o1)c1ccc([N+](=O)[O-])cc1	3	47*	-10	5	-8	8	24
CCOC(=O)Cc1c(C)c2c(O)cc(O)cc2oc1=O	3	59*	-3	-1	-8	i	0
Cc1ccc[n+](-c2nc3ccccc3nc2C(=C=[N-])C#N)c1	-1	62*	-20	2	2	5	36*!
FC(F)(F)c1nc2ccccc2nc1NN=Cc1c(Cl)cccc1Cl	.	.	.	.	.	3	.
O=C(N/N=C/c1ccc(O)c(O)c1)c1cccc(S(=O)(=O)N2CCCC2)c1	-1	67*	6	5	5	.	4
Oc1ccccc1Oc1ncc(Br)c(Cl)n1	-1	49*	-1	8	4	1	4
O=c1c2ccccc2nc(COc2ccccc2)n1/N=C/c1ccc(O)c(O)c1	2	53*	3	7	2	.	8
Cn1c(=O)n(C)c2cc(C=NNC(=O)c3ccc(Cl)cc3)ccc21	.	.	.	.	.	-287	.
Cc1csc(Cn2c(CN(C)C)nc3ccccc3c2=O)n1	-1	43*	-2	7	24	3	4
COc1ccc(OCc2ccc(C=NNC(=O)c3sccc3C)o2)cc1	.	.	.	.	.	2	.
CC(C(=O)O)N1C(=O)/C(=C/C=C/c2ccco2)SC1=S (configuration not stated)	2	64*	-1	4	47*	2	30
C=C(C)C1CC=C(C)C(=NNC(=O)CNc2cccc3ccccc23)C1 (configuration not stated)	.	.	.	.	.	-14	.
Cc1ccc(OCC(=O)NN=Cc2ccccc2)c([N+](=O)[O-])c1	.	.	.	.	.	4	.
Cc1ccc(C(=O)NNC(=O)c2cccc(S(=O)(=O)N3CCOCC3)c2)cc1	.	.	-5	.	11	-1	.
COc1ccc(C=NNC(=O)c2nnn(-c3nonc3N)c2-c2cccs2)cc1OC	.	.	.	.	.	-194	.
SMILES	PP5 inh	GSTO1 counter	PAD4 inh	CTSL1 counter	Apaf-1 inh	UCH37 DUB inh	GSTO1 inh conf	others
Cc1cc2nn(-c3ccc(F)cc3)nc2cc1N	2	9	-2	-2	31	i	.
CCOc1ccc(Br)cc1S(=O)(=O)Nc1ccc(Cl)c(S(=O)(=O)N(CC)c2ccccc2)c1	4	-16	-1	17*	18	3	.
CC(=O)c1sc(NN=Cc2ccc(C(C)C)cc2)nc1C	.	.	.	.	.	-11	.
CCOC(=O)C1=C(C)N(c2ccc(C)cc2)C(=O)/C1=C\c1ccc(O)c(OC)c1	3	46*	-4	7	-22	4	7
CCCCn1c(N)c(N(CCOC)C(=O)C(C)N2C(=O)c3ccccc3C2=O)c(=O)[nH]c1=O (configuration not stated)	0	67*	1	0	-4	-1	9
CCOc1cc(/C=C2\C(=O)N(CCc3ccc(OC)c(OC)c3)C(C)=C2C(=O)OC)ccc1O	0	43*	-11	-3	11	7	-2
Oc1c(CN2CCN(c3ccccc3)CC2)cc(Br)c2cccnc12	5	38*	-4	8	.	2	4
O=c1c(-c2ccc([N+](=O)[O-])cc2)coc2c(O)c(O)ccc12	0	53*	3	0	-2	.	25
COc1c(Br)cc(C=Nn2c(-c3ccccc3)n[nH]c2=S)c(O)c1Br	.	.	.	.	.	-1	.
Cc1c(C#N)c(NC(=O)CCl)n(Cc2ccccc2)c1C	0	86*	0	40*	7	2	91*
Cc1cc(=O)[nH]c(-n2[nH]c(C)cc2=O)n1	2	26	-1	1	-2	0	.
Cc1cc(N)ccc1N1CCCC1	4	73*	28*	-1	65*	.	6
Oc1cc(O)c2c(c1)O[C@H](c1ccc(O)c(O)c1)[C@H](O)C2	-1	40*	-2	0	0	.	7
O=C(NN=Cc1ccncc1)c1nn(Cc2ccccc2)c(=O)c2ccccc12	.	.	.	.	.	2	.
CCCC(=O)NCc1ccc2c(c1)cc(C)n2C	-2	7	-7	6	-1	2	.
CN(C)c1cccc(NC(=O)c2cccc3ccccc23)c1	3	38*	-3	1	6	1	5
CCCCCCSc1ccc(-c2nc3cc(C)ccn3c2NC2CCCCC2)cc1	.	.	-2	.	47*	-405	.
Nc1nc(N)c(N=Nc2ccc(C(=O)O)cc2)c(N)n1	2	5	3	3	7	8	.
O=C(CCl)Nc1ccccc1C(=O)c1ccccc1	0	82*	2	11	2	2	98*
Cc1cc(=O)n(Cc2ccccc2)c(O)c1C#N	1	6	-22	-7	18	-6	.
C=CCn1c(C)cc(C(=O)CSc2nnc(NC(C)C)s2)c1C	1	1	-1	-5	-5	-5	.
Cc1cccc(NC(=O)Cn2nnc(C(=O)Nc3ccc(F)c(Cl)c3)c2N)c1	-6	43*	5	4	-7	0	8
CON=Cc1c(-c2ccc(Cl)cc2)nc2cc(C)ccn12	.	.	.	.	.	-58	.
CCN(c1ccccc1)S(=O)(=O)c1cc(NC(=O)C2CC2)ccc1Cl	.	.	-6	.	1	3	.
